Screening results from PubChem.
Sampled rows, rich in hits. Any-hit rate of the full collection: about 2.3%.
Cneo AK release – causes C. neoformans cell lysis | adenylate kinase release luminescence, 4 h; normalised: neutral wells 0, clomiphene wells 100 | lysis activity, % at 15 µM | 0.2% of 360,000 active;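 active = mean lysis activity across replicates of at least 80%, whatever share of replicates individually reach that level; inactive = mean lysis activity below 80%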
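Material: C. neoformans cells | Amount: Yeast cell density of 5 × 10^6 cells/mL | Medium: Fresh YPD growth medium | Dosing: Single dose | Times: Static 4 h at 37 °C with compound, 1 h detection | Detection: AK luminescence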
C2C12 statin – protects C2C12 myotubes from simvastatin toxicity. 0.78% of 330,000 active. ATP luminescence, 48 h; scaled: DMSO 0, geranylgeraniol control 100. rescue of ATP level, % at 7.49 µM;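 active = mean ATP rescue above about 67%, or every replicate alone reaching that limit, limit read from the data, passing the limit was not always enough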;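 note: myotubes were challenged with 10 µM simvastatin during compound exposure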
ERp5 inh – ERp5 (human) disulfide isomerase inhibition | Q15084 | ERp5 insulin aggregation, absorbance 650 nm, 90 min | 0.05% of 350,000 active | inhibition, % at 9.99 µM;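 active = mean replicate inhibition above about 25%, with every replicate also reaching it, limit read from the data, passing the limit was not always enough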
Target sequence (Q15084 whole entry, looked up): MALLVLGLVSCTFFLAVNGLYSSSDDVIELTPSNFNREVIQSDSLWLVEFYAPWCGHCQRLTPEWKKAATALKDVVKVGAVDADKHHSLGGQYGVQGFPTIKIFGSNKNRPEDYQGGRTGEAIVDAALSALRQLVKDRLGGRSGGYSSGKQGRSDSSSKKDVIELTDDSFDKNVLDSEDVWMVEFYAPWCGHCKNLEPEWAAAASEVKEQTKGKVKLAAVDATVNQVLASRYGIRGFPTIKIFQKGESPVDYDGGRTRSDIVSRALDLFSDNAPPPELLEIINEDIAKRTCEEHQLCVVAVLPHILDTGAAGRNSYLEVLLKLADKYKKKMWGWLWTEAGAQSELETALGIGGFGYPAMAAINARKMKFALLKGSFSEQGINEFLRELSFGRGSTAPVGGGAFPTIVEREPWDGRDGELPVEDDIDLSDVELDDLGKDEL
DENV2 CPE rescue – inhibitors of DENV2 cytopathic effect. DENV2-infected cells, cytopathic effect rescue, plate reader. CPE inhibition, % at 9.99 µM. 1.7% of 350,000 active; in the data active = CPE inhibition above about 20%, passing the limit was not always enough; tested in BHK-21 cells;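 note: 0% = median of neutral control wells and 100% = median of positive control wells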
F508del corr – CFTR F508del correction in bronchial cells; AID 720511; activity (quench increase), % at 7.58 µM; 0.36% of 350,000 active; CFBE cells, YFP halide quenching; stimulated with forskolin plus potentiator P3; % fluorescence drop versus neutral controls;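 active = mean added fluorescence quench of at least 8% versus neutral control, with both replicates also reaching 8%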;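 note: cells transiently co-express mutant CFTR-F508del with the halide-sensitive YFP; corrector assay measuring rescue of mutant channel to the surface after 24 h compound exposure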
PDI turbidity – blocks human protein disulfide isomerase activity; 0.052% of 350,000 active; inhibition, % at 10 µM; AID 588391; P07237; PDI insulin aggregation turbidity, A650, 90 min;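 active = mean inhibition across replicates of 30% or more, whatever share of single replicates reach that level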
The depositor's hits bear a star; ? = inconclusive; nt = no result given; ! = not confirmed by another sample.

SMILES	Cneo AK release	C2C12 statin	ERp5 inh	DENV2 CPE rescue	F508del corr	PDI turbidity
COCC(=O)N[C@@H]1CC[C@@H](CC(=O)NCc2ccccc2OC)O[C@H]1CO	0	13	-5	-11	0	nt
Cc1ccc(-c2ccccc2[C@@H]2C[C@H]3CN(C)C(=O)[C@]34CCCN24)o1	1	103*	-4	-4	-2	-10
Nc1nc(SCC(=O)N2CCN(c3ccc(F)cc3)CC2)n[nH]1	-1	8	4	40*	2	2
Cc1ccc(S(=O)(=O)Nc2ccc3c(c2)C(=O)N([C@H](C)CO)C[C@H](C)[C@H](CN(C)C(=O)Nc2c(C)noc2C)OCCCC[C@H](C)O3)cc1	1	nt	21	-6	0	nt
COCC(=O)Nc1ccc2c(c1)C(=O)N(C)C[C@H](OC)[C@H](C)CN(C(=O)c1cnccn1)[C@@H](C)CO2	-6	3	-1	4	-1	nt
C[C@@H]1CN([C@@H](C)CO)C(=O)Cc2cc(NC(=O)Nc3ccccc3)ccc2O[C@@H]1CN(C)C(=O)NC1CCCCC1	1	-5	-1	?	-3	nt
CC(C)NC(=O)N(C)C[C@@H]1Oc2ccc(NC(=O)Cc3cn(C)c4ccccc34)cc2CC(=O)N([C@H](C)CO)C[C@H]1C	-4	-11	-4	-2	1	nt
C[C@@H]1CN([C@@H](C)CO)S(=O)(=O)c2ccc(/C=C/c3ccccc3)cc2O[C@@H]1CN(C)C(=O)NC1CCCC1	6	93*	12	8	0	nt
C[C@@H]1O[C@@H](OC[C@H]2O[C@@H](Oc3c(-c4ccc(O)c(O)c4)oc4cc(O)cc(O)c4c3=O)[C@H](O)[C@@H](O)[C@@H]2O)[C@H](O)[C@H](O)[C@H]1O	-2	2	1	-2	4	58*
CCC(=O)N1CCCCN2[C@H](C1)[C@H](c1ccc(C#Cc3ccccc3F)cc1)[C@@H]2CO	-1	16	4	0	0	nt
CCOC(=O)c1c(C)[nH]c(C(=O)N/N=C/c2ccc(OC)c(OC)c2)c1C	1	-34	7	3	9.8*	-6
C[C@@H]1CN([C@H](C)CO)C(=O)Cc2cc(NC(=O)c3ccncc3)ccc2O[C@H]1CN(C)Cc1ccc(C(=O)Nc2ccccc2N)cc1	nt	nt	4	-2	-1	nt
CCC(=O)Oc1c(S(=O)(=O)c2ccc(C)cc2)c(C)nn1C(C)(C)C	0	106*	nt	nt	nt	-5
CC(C)CC#Cc1cnc2c(c1)C(=O)N([C@@H](C)CO)C[C@@H](C)[C@H](CN(C)C(=O)c1ccc3c(c1)OCO3)O2	0	78*	-1	15	2	nt
OC[C@@H]1[C@H](c2ccccc2)C2(CN(Cc3nccs3)C2)N1CCC(F)(F)F	nt	nt	20	25*	-1	nt
O=C(CSc1ccc2c(c1)OCCO2)Nc1ccc(Br)cc1	1	102*	nt	nt	nt	-6
Cc1ccc(S(=O)(=O)N(C)C[C@H]2Oc3ccc(NC(=O)Nc4ccc(C(F)(F)F)cc4)cc3C(=O)N([C@H](C)CO)C[C@@H]2C)cc1	8	-51	-11	37*	-1	nt
Cc1nn(C)c(C)c1S(=O)(=O)NCc1cccs1	0	82*	nt	nt	nt	3
C=C(C)Cn1c(=S)[nH]c2ccccc2c1=O	-1	144*	nt	nt	nt	-3
CCN(C(=O)c1nn(-c2ccc(OC)cc2)c(=O)c2c1c1ccccc1n2C)c1ccc(OC)cc1	-2	107*	4	0	nt	6
COc1cc(-c2c(-c3cc(OC)c(OC)c(OC)c3)noc2C)ccc1F	nt	nt	10	-1	-3	nt
COc1cccc(C(=O)Nc2cc3c(cc2C(C)=O)OCCO3)c1	1	nt	-2	76*	3	3
COc1ccc(S(=O)(=O)N(C)C[C@H]2OCCCC[C@@H](C)Oc3ccc(NS(=O)(=O)c4cn(C)cn4)cc3C(=O)N([C@@H](C)CO)C[C@H]2C)cc1	12	nt	0	16	2	nt
CCCNC(=O)Nc1ccc2c(c1)C(=O)N(C)C[C@H](OC)[C@@H](C)CN(CCC(F)(F)F)[C@H](C)CO2	nt	-15	nt	nt	4	nt
C[C@H](NC(=O)C[C@H]1C[C@@H]2c3cc(NC(=O)CN(C)C)ccc3O[C@@H]2[C@H](CO)O1)c1ccccc1	8	1	4	1	-1	nt
COc1ccc(CNC(=O)C[C@H]2C=C[C@@H](NC(=O)c3ccc4c(c3)OCO4)[C@H](CO)O2)cc1	-7	21	-2	?	4	nt
C[C@H]1CN([C@@H](C)CO)C(=O)c2cc(C#Cc3cccnc3)cnc2O[C@H]1CN(C)Cc1ccncc1	1	-23	nt	0	3	nt
